From ChEMBL document CHEMBL4680287, “Ibrexafungerp: An orally active β-1,3-glucan synthesis inhibitor” (Bioorg Med Chem Lett, 2021)
Values after ≈ are worked out from the molar mass of the structure shown.

Assays:
[1] = Inhibition of beta-1,3-glucan synthase in Candida albicans MY1055 microsomal membrane assessed as inhibition of TCA-insoluble material formation using UDP-[3H]-glucose as substrate incubated for 2 hrs in presence of GTP by radioactivity-based assay; assay type: microsomes, Microsome
In short: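 GS IC50 measured using Candida albicans MY1055 microsomal membrane fragments as the enzyme source.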

Candida albicans [2] = test: Antifungal activity against Candida albicans MY1055 infected in DBA/2 mouse model of disseminated candidiasis assessed as reduction in fungal burden in kidney by measuring log change in colony forming units at 12.5 mg/kg, po bid for 7 days by TOKA; assay type: functional; conditions: time 7 day
In short: (§1)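 Murine disseminated candidiasis model (TOKA) in mice challenged with C. albicans MY1055 at 2.44 x 10^4 CFU/mouse. Dosed PO, or IP where stated. Kidneys collected aseptically 7 days after challenge and CFUs/g counted. Change in log CFU/g is relative to sham-treated controls; significance by two-tailed t test. Clearance is the percentage of kidneys below the detection limit.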

Candida albicans [3] = test: Antifungal activity against Candida albicans MY1055 infected in DBA/2 mouse model of disseminated candidiasis assessed as reduction in fungal burden in kidney by measuring log change in colony forming units at 25 mg/kg, po bid for 7 days by TOKA; assay type: functional; conditions: time 7 day; in short: as §1
Candida albicans [4] = test: Antifungal activity against Candida albicans MY1055 assessed as fungal growth inhibition measured after 24 hrs in presence of 50% mouse serum by liquid microdilution method; assay type: functional
In short: (§2)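 Broth microdilution per CLSI protocols in RPMI medium. Read-out is the MIC, the lowest concentration completely inhibiting fungal growth. Run without serum and with added serum.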

Aspergillus fumigatus = test: Antifungal activity against Aspergillus fumigatus MF5668 assessed inhibition of fungal growth by measuring morphological changes measured after 24 hrs by microscopy; assay type: functional; conditions: read-out: MEC
In short: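 Microdilution per CLSI protocols in RPMI medium. Read-out is the minimum effective concentration (MEC). Run without serum and with 50% human serum.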

Candida albicans [5] = test: Antifungal activity against Candida albicans MY1055 infected in DBA/2 mouse model of disseminated candidiasis assessed as reduction in fungal burden in kidney by measuring log change in colony forming units at 6.25 mg/kg, po bid for 7 days by TOKA; assay type: functional; conditions: time 7 day; in short: as §1
Candida albicans [6] = test: Antifungal activity against Candida albicans MY1055 assessed as fungal growth inhibition measured after 24 hrs by liquid microdilution method; assay type: functional; in short: as §2
[7] = Oral bioavailability in mouse; assay type: ADME, organism-based; conditions: in vivo
In short: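 Oral bioavailability calculated as oral AUC normalized to the IV dose, divided by the IV AUC.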

[8] = Dose normalized AUC in po dosed mouse; assay type: ADME, organism-based; conditions: in vivo
Candida albicans [9] = test: Antifungal activity against Candida albicans MY1055 infected in DBA/2 mouse model of disseminated candidiasis assessed as reduction in fungal burden in kidney by measuring log change in colony forming units at 12.5 mg/kg, ip bid for 7 days by TOKA; assay type: functional; conditions: time 7 day; in short: as §1

SMILES | IC50 [1] [µg/mL] | Activity (Candida albicans [2]) [deltalog10CFU] | Activity (Candida albicans [3]) [deltalog10CFU] | MIC (Candida albicans [4]) [µg/mL] | minimal effective concentration (Aspergillus fumigatus) [µg/mL] | Activity (Candida albicans [5]) [deltalog10CFU] | MIC (Candida albicans [6]) [µg/mL] | bioavailability [7] [%] | AUC/dose [8] [µM·kg·h/mg] | Activity (Candida albicans [9]) [deltalog10CFU]
CC(C)[C@@H](C)[C@@]1(C)CC[C@]2(C)[C@H]3CC[C@@H]4[C@@]5(COC[C@@]4(C)[C@@H](OC[C@](C)(N)c4ccccc4)[C@H](n4ncnc4-c4ccncc4)C5)C3=CC[C@@]2(C)[C@@H]1C(=O)O | 0.006 | -1.5 | -2.6 | 4 | 0.125 | -0.5 | 0.25 (≈ 0.333 µM) | – | – | –
CC(C)[C@@H](C)[C@@]1(C)CC[C@]2(C)[C@H]3CC[C@@H]4[C@@]5(COC[C@@]4(C)[C@@H](OC[C@](C)(N)C(C)C)[C@H](n4ncnc4-c4ccncn4)C5)C3=CC[C@@]2(C)[C@@H]1C(=O)O | 0.005 | – | – | 4 | < 0.03 | – | < 0.03 | 43 | 2.38 | –
CC(C)[C@@H](C)[C@@]1(C)CC[C@]2(C)[C@H]3CC[C@@H]4[C@@]5(COC[C@@]4(C)[C@@H](OCC(C)(C)N)[C@H](n4ncnc4-c4ccncc4)C5)C3=CC[C@@]2(C)[C@@H]1C(=O)O | 0.001 | -1.1 | – | 0.5 | < 0.03 | – | 0.015 (≈ 0.0218 µM) | – | – | -4.2
CC(C)[C@@H](C)[C@@]1(C)CC[C@]2(C)[C@H]3CC[C@@H]4[C@@]5(COC[C@@]4(C)[C@@H](OC[C@](C)(N)C(C)C)[C@H](n4ncnc4-c4ccncc4F)C5)C3=CC[C@@]2(C)[C@@H]1C(=O)O | 0.001 | -2.5 | -4.2 | 1 | 0.008 | -2.6 | 0.015 (≈ 0.0204 µM) | 26 | 0.34 | –
CN[C@@](C)(CO[C@H]1[C@H](n2ncnc2-c2ccncc2)C[C@@]23COC[C@]1(C)[C@@H]2CC[C@H]1C3=CC[C@@]2(C)[C@H](C(=O)O)[C@@](C)([C@H](C)C(C)C)CC[C@]12C)C(C)(C)C | 0.002 | -3.2 | -4.2 | 1 | 0.008 | -1.7 | 0.03 (≈ 0.0403 µM) | – | 0.62 | –
CN[C@@](C)(CO[C@H]1[C@H](n2ncnc2-c2cccnc2)C[C@@]23COC[C@]1(C)[C@@H]2CC[C@H]1C3=CC[C@@]2(C)[C@H](C(=O)O)[C@@](C)([C@H](C)C(C)C)CC[C@]12C)C(C)C | 0.005 | -2.4 | -3 | 1 | < 0.03 | -1.1 | 0.25 (≈ 0.342 µM) | 21 | 0.59 | –
CC(C)[C@@H](C)[C@@]1(C)CC[C@]2(C)[C@H]3CC[C@@H]4[C@@]5(COC[C@@]4(C)[C@@H](OC[C@](C)(N)C(C)C)[C@H](n4ncnc4-c4cncnc4)C5)C3=CC[C@@]2(C)[C@@H]1C(=O)O | 0.006 | -3 | -3 | 1 | < 0.03 | -2.1 | 0.06 (≈ 0.0837 µM) | 26 | 0.33 | –
CC(C)[C@@H](C)[C@@]1(C)CC[C@]2(C)[C@H]3CC[C@@H]4[C@@]5(COC[C@@]4(C)[C@@H](OC[C@](C)(N)C(C)C)[C@H](n4ncnc4-c4ccccc4)C5)C3=CC[C@@]2(C)[C@@H]1C(=O)O | 0.003 | -1.7 | -2.4 | 4 | < 0.03 | -0.2 | 0.25 (≈ 0.35 µM) | 28 | 0.5 | –
CC(C)[C@@H](C)[C@@]1(C)CC[C@]2(C)[C@H]3CC[C@@H]4[C@@]5(COC[C@@]4(C)[C@@H](OC[C@H](N)C(C)(C)C)[C@H](n4ncnc4-c4ccncc4)C5)C3=CC[C@@]2(C)[C@@H]1C(=O)O | 0.007 | -2.4 | -2.6 | 2 | < 0.03 | -1 | 0.25 (≈ 0.349 µM) | – | – | –
CC(C)[C@@H](C)[C@@]1(C)CC[C@]2(C)[C@H]3CC[C@@H]4[C@@]5(COC[C@@]4(C)[C@@H](OC[C@](C)(N)C(C)C)[C@H](n4ncnc4-c4cccnc4)C5)C3=CC[C@@]2(C)[C@@H]1C(=O)O | 0.004 | -2.9 | -3.1 | 1 | < 0.03 | -1.4 | 0.06 (≈ 0.0838 µM) | 11 | 0.17 | –
CC(C)[C@@H](C)[C@@]1(C)CC[C@]2(C)[C@H]3CC[C@@H]4[C@@]5(COC[C@@]4(C)[C@@H](OC[C@@]4(N)CCOCC4(C)C)[C@H](n4ncnc4-c4ccncc4)C5)C3=CC[C@@]2(C)[C@@H]1C(=O)O | 0.004 | -2.2 | -3.2 | 1 | 0.004 | -0.9 | 0.06 (≈ 0.0791 µM) | 25 | 0.35 | –
CC(C)[C@@H](C)[C@@]1(C)CC[C@]2(C)[C@H]3CC[C@@H]4[C@@]5(COC[C@@]4(C)[C@@H](OC[C@](C)(N)C(C)C)[C@H](n4ncnc4-c4cccc(F)c4)C5)C3=CC[C@@]2(C)[C@@H]1C(=O)O | 0.011 | – | – | 8 | < 0.03 | – | 0.25 (≈ 0.341 µM) | – | – | –
CC(C)[C@@H](C)[C@@]1(C)CC[C@]2(C)[C@H]3CC[C@@H]4[C@@]5(COC[C@@]4(C)[C@@H](OC[C@](C)(N)C(C)C)[C@H](n4ncnc4-c4ccnnc4)C5)C3=CC[C@@]2(C)[C@@H]1C(=O)O | 0.002 | -1.2 | -2.6 | 1 | < 0.03 | -1.2 | 0.125 (≈ 0.174 µM) | 29 | 0.23 | –
CCC(N)(CC)CO[C@H]1[C@H](n2ncnc2-c2ccncc2)C[C@@]23COC[C@]1(C)[C@@H]2CC[C@H]1C3=CC[C@@]2(C)[C@H](C(=O)O)[C@@](C)([C@H](C)C(C)C)CC[C@]12C | 0.001 | -2.3 | -3.3 | 1 | < 0.03 | -1.3 | 0.06 (≈ 0.0838 µM) | – | – | –
CCCc1ncnn1[C@@H]1C[C@@]23COC[C@](C)([C@@H]2CC[C@H]2C3=CC[C@@]3(C)[C@H](C(=O)O)[C@@](C)([C@H](C)C(C)C)CC[C@]23C)[C@H]1OC[C@](C)(N)C(C)C | 0.003 | – | – | 16 | < 0.03 | – | 8 (≈ 11.7 µM) | – | – | –
CC(C)[C@@H](C)[C@@]1(C)CC[C@]2(C)[C@H]3CC[C@@H]4[C@@]5(COC[C@@]4(C)[C@@H](OC[C@](C)(N)C4(C)CC4)[C@H](n4ncnc4-c4ccncc4)C5)C3=CC[C@@]2(C)[C@@H]1C(=O)O | 0.002 | -2.6 | -4.3 | 0.5 | < 0.03 | -1.5 | < 0.03 | 36 | 0.65 | –
CN[C@@](C)(CO[C@H]1[C@H](n2ncnc2-c2ccncc2)C[C@@]23COC[C@]1(C)[C@@H]2CC[C@H]1C3=CC[C@@]2(C)[C@H](C(=O)O)[C@@](C)([C@H](C)C(C)C)CC[C@]12C)C(C)C | 0.001 | -3.1 | -3.7 | 0.5 | < 0.03 | -0.9 | 0.06 (≈ 0.0822 µM) | 29 | 0.83 | –
COc1ccc(-c2ncnn2[C@@H]2C[C@@]34COC[C@](C)([C@@H]3CC[C@H]3C4=CC[C@@]4(C)[C@H](C(=O)O)[C@@](C)([C@H](C)C(C)C)CC[C@]34C)[C@H]2OC[C@](C)(N)C(C)C)cc1 | 0.015 | – | – | 8 | < 0.03 | – | 0.5 (≈ 0.671 µM) | – | – | –
